Assay results reported in paper PMC9796681 (British Journal of Clinical Pharmacology, 2022).
Where “and” joins values, the source holds several entries; their conditions need not be identical. Equal entries are not always repeated. Entries after “also recorded” stand apart in the source; their conditions may differ. Where two headings read alike, the source gives them in different places. Blank lines part the entries; values can stand above or below the compound they belong to.

Assays:
[1] = cited from earlier work
[2] = Population pharmacokinetic analysis; type: in vivo, human
Summary of the method: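 Healthy young subjects: single 80 mg dose, fasting, sampled predose to 102 h. Gout patients: 40-160 mg/day at steady state (≥7 days after dose change), up to four samples at 1–24 h post-dose. Plasma assayed by HPLC-fluorescence, LLQ 0.005 µg mL-1. Two-compartment model, first-order elimination; power covariate model normalised to median; shared random effect on availability (FVAR); food tested on ka and F.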

[3] = one-compartment model; cited from earlier work
[4] = two-compartment model; gouty; cited from earlier work
[5] = single dose 80 mg, healthy subjects

SMILES: Cc1nc(-c2ccc(OCC(C)C)c(C#N)c2)sc1C(=O)O[C@@H]1O[C@H](C(=O)O)[C@@H](O)[C@H](O)[C@H]1O [Febuxostat glucuronide]
- proportion of the febuxostat dose as glucuronide, excreted by the kidneys ([1]; published data): about 40%

- BSV-CL/F, between-subject variability (coefficient of variation) ([2]; final model): 13.6% and 13.6 (37.4) %
- BSV-FVAR, common variability on oral availability ([2]; final model): 27.7 (21.2) %
- BSV-Vc/F, between-subject variability (coefficient of variation) ([2]; final model): 22% and 22.0 (35.4) %
- BSV-Vp/F, between-subject variability (coefficient of variation) ([2]; final model): 19.5% and 19.5 (58.2) %
- Covariate BMI (ϴ 7), power exponent on Vc/F ([2]; final model, body mass index, median 30.6 kg m^−2): 0.996
- Covariate food on ka ([2]; final model, fed status): −0.869
- Covariate food on oral availability ([2]; final model, fed status): −0.667
- reduction of absorption rate constant ka by food ([2]; final model, fed versus fasted): 87%
- reduction of oral availability (relative bioavailability) by food ([2]; final model, fed versus fasted): 67%
- RUV-CV%, residual unexplained variability ([2]; final model, proportional residual error): 39.9 (10.1) %
- absorption rate constant ka (ϴ 5), population mean ([2]; final two-compartment model): 3.6 h⁻¹ and 3.62 h⁻¹
- apparent peripheral volume of distribution Vp/F (ϴ 4), population mean ([2]; final two-compartment model): 19.4 L
- intercompartmental clearance Q (ϴ 3), population mean ([2]; final two-compartment model): 1.25 L/h
- Vd/F ([2]; human, plasma, oral): 32.8 L
SMILES: Cc1nc(-c2ccc(OCC(C)C)c(C#N)c2)sc1C(=O)O [febuxostat]
- effect of mild and moderate hepatic impairment on the pharmacokinetics ([1]; Child-Pugh class A and B): no effect; also recorded: did not affect
- CL/F ([1]; Japanese subjects who had gout or were hyperuricaemic): 9.9 L/h
- reduction of apparent clearance by UGT polymorphisms ([1]; UGT six and 28 variants): 22%
- ka, value assumed ([1]; assumed by Hirai et al): 2.18 h⁻¹
- decline of plasma concentration over the dosage interval ([1]; dosage interval 24 h): up to 100 fold
- CL/F ([1]; healthy African Americans): 10.5 L/h
- CL/F ([1]; healthy Chinese subjects): 5.3 Lh^−1
- effect of food on the extent of absorption (AUC0-48) ([1]; healthy subjects, 48 h): negligible effect; also recorded: reduce the rate but not the extent of absorption
- cleared by phase I metabolism (oxidation) ([1]; healthy subjects): ~ 35%
- cleared by phase II metabolism (glucuronidation) ([1]; healthy subjects): ~ 40%
- febuxostat eliminated from plasma in the first 9 h post-dose ([1]; healthy subjects): 81%
- reduction in AUC0-24 with food ([1]; healthy subjects): 20%
- reduction in C max with food ([1]; healthy subjects): 50%
- mean initial half-life [1, 5]: 2 h
- mean terminal half-life [1, 5]: 14 h
- ka, absorption rate constant [3]: 2.52 h⁻¹
- Residual CV [4]: 71%
- Vc/F, final estimate [4]: 32.2 L
- Vp/F, final estimate [4]: 22.2 L
- ka, absorption rate constant [4]: 13 h⁻¹
